Results: publication PMC11897353 (Scientific Reports, 2025)
pIC50, pKi: −log10 of the molar value. Entries after “also recorded” stand apart in the source; their conditions may differ.

Legend:
human 5-HT6 receptors = human 5-HT6 receptors (Homo sapiens, UniProt P50406); assay: biochemical; assay type: binding
SH-SY5Y cells [1] = assay: MTT cell viability assay; assay type: cell-based, human; conditions: SH-SY5Y, 5 µM, 10 µM and 25 µM, 24 h, MTT
In short: (§1)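 SH-SY5Y cells were seeded at 5 × 10³ per well, grown 24 h, then given test compound at 5, 10 or 25 µM for 24 h, in triplicate. A solvent control was included, and 10% SDS added 1 h before the end served as the death control. MTT at 0.5 mg/mL ran 4 h at 37 °C, followed by overnight solubilization in 10% SDS/0.1 M HCl and A570. Results are % MTT reduction versus the negative control (100%); 3 experiments, one-way ANOVA.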

SH-SY5Y cells [2] = assay: Autophagy induction by LC3 immunofluorescence; assay type: cell-based, human; conditions: for number of autophagosomes per cell / percentage of cells with autophagosomes (LC3-positive punctate pattern): SH-SY5Y, 25 µM, 24 h, vs control; for capacity to induce autophagy: neuroblastoma SH-SY5Y cell line
In short: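 SH-SY5Y cells were grown on coverslips at 20–40% confluence for 24 h, then given test compound at 25 µM for 24 h. Fixation used 4% paraformaldehyde plus DAPI for 20 min. Cells were permeabilized with 0.1% Triton, blocked in 3% BSA, and stained with anti-LC3A/B (1:400, overnight 4 °C) then Alexa 488 secondary. Images at 20x. Cells with LC3 puncta were counted against DAPI nuclei, and puncta per cell by 3D object counting.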

5-HT6R = 5-HT6R protein levels by Western blot; assay type: cell-based, human; conditions: SH-SY5Y, 24 h, densitometry vs control; Rapamycin 100 nM
In short: (§2)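 Test compound was diluted in medium from a 5 mM DMSO stock and applied to SH-SY5Y cells for 24 h, after 24 h growth and a PBS wash. Controls were untreated medium and rapamycin. Cells were lysed in RIPA with protease/phosphatase inhibitors and protein measured by BCA. Equal protein was run on 6%/12% SDS-PAGE, then PVDF, 3% BSA block, primary overnight 4 °C, ECL. Densitometry; n≥3, mean ± SEM, one-way ANOVA with Tukey.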

LC3 and p62 = assay: Common autophagy pathway protein levels; assay type: cell-based, human; conditions: SH-SY5Y, 24 h, vs control; Rapamycin 100 nM
In short: as §2

mTOR pathway = mTOR pathway protein phosphorylation by Western blot; assay type: cell-based, human; conditions: SH-SY5Y, 24 h, vs control; Rapamycin 100 nM
In short: as §2

MTT cell viability assay = assay type: cell-based, human; conditions: human, SH-SY5Y neuroblastoma cells
In short: as §1

[3] = Preliminary zebrafish larvae viability assay; conditions: in vivo, other: larvae exposed to the compound at 2–50 µM
receptor 5-HT6 = conditions: reported for the endogenous ligand; cited from earlier work

Sequence of human 5-HT6 receptors (P50406 whole entry): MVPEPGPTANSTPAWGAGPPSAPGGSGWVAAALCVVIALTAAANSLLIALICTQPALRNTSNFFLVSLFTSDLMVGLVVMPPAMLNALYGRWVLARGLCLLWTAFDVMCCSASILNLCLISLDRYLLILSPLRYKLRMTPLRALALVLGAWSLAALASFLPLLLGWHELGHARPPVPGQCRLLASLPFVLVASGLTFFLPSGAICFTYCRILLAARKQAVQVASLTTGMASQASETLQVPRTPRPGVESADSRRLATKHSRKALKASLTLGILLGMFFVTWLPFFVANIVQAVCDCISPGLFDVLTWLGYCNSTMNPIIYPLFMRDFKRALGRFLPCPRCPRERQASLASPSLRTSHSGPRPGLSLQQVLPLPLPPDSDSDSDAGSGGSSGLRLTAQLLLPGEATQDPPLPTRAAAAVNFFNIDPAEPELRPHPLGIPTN

Row | SMILES | pIC50 (human 5-HT6 receptors) | pKi (human 5-HT6 receptors) | cytotoxicity / cellular viability (in words) (SH-SY5Y cells [1]) | number of autophagosomes per cell (SH-SY5Y cells [2]) | percentage of cells with autophagosomes (LC3-positive punctate pattern) (SH-SY5Y cells [2]) | capacity to induce autophagy (SH-SY5Y cells [2]) | expression levels of 5-HT6R (5-HT6R) | LC3-II/LC3-I ratio (LC3 and p62) | p62 levels (LC3 and p62) | total LC3-II levels (LC3 and p62) | phosphorylated levels of BECN1 (Ser30) (mTOR pathway) | phosphorylated levels of ULK1 (Ser757) (mTOR pathway) | phosphorylated levels of mTOR (Ser2448) (mTOR pathway) | viability at 24 h, 25 µM (MTT cell viability assay) | viability at 48 h [3] | pKi (receptor 5-HT6)
1 | COc1ccccc1N1CCN(CC(O)c2nn(S(=O)(=O)c3cccc4ccccc34)c3ccccc23)CC1 (stereo not shown) [PUC-55, 2-(4-(2-methoxyphenyl)piperazin-1-yl)-1-(1-(naphthalen-1-ylsulfonyl)-1H-indazol-3-yl)ethan-1-ol] | 7.41 | 7.43 | high cellular viability; also recorded: do not induce cytotoxicity; also recorded: do not cause toxicity | significant increase | significantly higher percentage | potent autophagy-inducing activity | increases significantly; also recorded: significantly increased | significant increase | significantly decreased | significantly increased | significantly increased | significantly decreases | significantly decreases |  |  | 
2 | COc1ccccc1N1CCN(CC(O)c2cn(S(=O)(=O)c3cccc4ccccc34)c3ccccc23)CC1 (stereo not shown) [PUC-10, 2-(4-(2-methoxyphenyl)piperazin-1-yl)-1-(1-(naphthalen-1-ylsulfonyl)-1 H-indol-3-yl)ethan-1-ol] |  |  | do not induce cytotoxicity; also recorded: do not cause toxicity | significant increase | significantly higher percentage | high capacity to induce autophagy | increases significantly; also recorded: significantly increased | significant increase | significantly decreased | significantly increased | significantly increased | significantly decreases | significantly decreases | > 90% | ~85% | 
3 | CO[C@H]1C[C@@H]2CC[C@@H](C)[C@@](O)(O2)C(=O)C(=O)N2CCCC[C@H]2C(=O)O[C@H]([C@H](C)C[C@@H]2CC[C@@H](O)[C@H](OC)C2)CC(=O)[C@H](C)/C=C(\C)[C@@H](O)[C@@H](OC)C(=O)[C@H](C)C[C@H](C)/C=C/C=C/C=C/1C [Rapamycin, reference compound] |  |  |  |  |  |  | did not modify the expression levels; also recorded: did not produce significant changes | significant increase | significantly decreased | significantly increased | significantly increased | significantly decreases | significantly decreases |  |  | 
